The species named for test [1] is Rattus norvegicus. Kind of test: Inhibition of production of ketones in rat liver hepatocytes from 18 hr fasted rats. The format is functional. To be noted: Hepatocyte. A digest of the protocol: (§1)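 Fatty acid oxidation was read as the fall in ketone production, tested in rat liver homogenates and in hepatocytes isolated from 18 h fasted rats. IC50 ± SE was taken from concentration-response data. Where no reasonable dose response was seen, the highest dose tested is given instead.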

The species entered for test [2] is Rattus norvegicus. Kind of test: Inhibition of production of ketones in rat liver homogenates. It counts as functional. A digest of the protocol:
as §1

For test [3], the system named is Rattus norvegicus. The test can be described thus: Blood glucose level in NIDDM rats after 11 days of treatment at a dose 0 mg/kg/d Blood samples taken 6 hr post-dose in a 6 hr fasted state. It counts as functional. An outline of the steps: (§2)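 NIDDM model: fat-fed, low-dose streptozotocin-treated rats. Oral gavage once daily for 11 days at 0 to 87.5 mg/kg/d. Blood sampled 6 h post-dose, with rats in a 6 h fasted state. Blood glucose reported in mg/dL as mean ± error. Significance tested against vehicle control (p<0.05, p<0.01).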

Test [4] has as its system Rattus norvegicus. The test can be described thus: Blood glucose level in NIDDM rats after 11 days of treatment at a dose 32.9 mg/kg/d Blood samples taken 6 hr post-dose in a 6 hr fasted state. The format is functional. A digest of the protocol: as §2
Test [5] has as its target T1, Carnitine O-palmitoyltransferase 1, liver isoform (Rattus norvegicus, UniProt P32198).
T1 sequence (P32198 whole entry): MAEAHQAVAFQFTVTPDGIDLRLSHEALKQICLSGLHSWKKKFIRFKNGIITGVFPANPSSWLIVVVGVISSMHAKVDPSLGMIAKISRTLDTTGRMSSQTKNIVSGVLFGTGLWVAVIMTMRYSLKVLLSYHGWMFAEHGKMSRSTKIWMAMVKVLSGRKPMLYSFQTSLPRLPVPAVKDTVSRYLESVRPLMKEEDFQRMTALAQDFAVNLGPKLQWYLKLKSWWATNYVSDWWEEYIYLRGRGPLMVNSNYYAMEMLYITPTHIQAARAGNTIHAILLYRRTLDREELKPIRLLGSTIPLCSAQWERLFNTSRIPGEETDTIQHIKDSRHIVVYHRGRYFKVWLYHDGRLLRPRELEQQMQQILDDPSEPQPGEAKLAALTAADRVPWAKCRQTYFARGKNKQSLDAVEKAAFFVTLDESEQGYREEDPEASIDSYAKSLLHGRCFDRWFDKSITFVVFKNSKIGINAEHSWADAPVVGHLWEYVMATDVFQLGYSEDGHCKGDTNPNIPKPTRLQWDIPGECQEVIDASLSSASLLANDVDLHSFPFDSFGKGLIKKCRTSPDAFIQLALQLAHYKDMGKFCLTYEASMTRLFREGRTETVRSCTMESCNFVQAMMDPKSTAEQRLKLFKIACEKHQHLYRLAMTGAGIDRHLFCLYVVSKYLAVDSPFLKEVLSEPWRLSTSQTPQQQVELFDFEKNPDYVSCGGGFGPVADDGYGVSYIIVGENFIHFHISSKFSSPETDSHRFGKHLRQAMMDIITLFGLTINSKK
Kind of test: In vitro inhibition of carnitine palmitoyltransferase I with respect to palmitoyl CoA in rat.

In test [6] the test system is Rattus norvegicus. Kind of test: Blood glucose level in NIDDM rats after 11 days of treatment at a dose 21.9 […] Blood samples taken 6 hr post-dose in a 6 hr fasted state. It counts as functional. A digest of the protocol: as §2
The test system of test [7] is Rattus norvegicus. Kind of test: Blood glucose level in NIDDM rats after 11 days of treatment at a dose 21.9 mg/kg/d Blood samples taken 6 hr post-dose in a 6 hr fasted state. The format is functional. A digest of the protocol:
as §2

The species entered for test [8] is Rattus norvegicus. The test can be described thus: Blood glucose level in NIDDM rats after 11 days of treatment Blood samples taken 6 hr post-dose in a 6 hr fasted state. The format is functional. A digest of the protocol:
as §2

pIC50, pKi: −log10 of the molar value. Several values for one entry are separate records, joined by “and”; a condition that tells them apart may be missing. Equal entries are not always repeated.

Here are results for eight molecules from ChEMBL document CHEMBL1128532, “Antidiabetic agents: a new class of reversible carnitine palmitoyltransferase I inhibitors” (J Med Chem, 1995).

Take `CCCCCCCCCCCCCCP(=O)([O-])CC(CC(=O)O)C[N+](C)(C)C` (configuration not stated): the pIC50 in the test listed under Rattus norvegicus [1] and in the test listed under Rattus norvegicus [2] was below 3.52 in each case.

Regarding `CCCCCCCCCCCCCCOP(=O)([O-])O[C@@H](CC(=O)O)C[N+](C)(C)C`, the pIC50 (in general, −log10 of the IC50, conventionally taken in molar units) in the test filed under Rattus norvegicus [1] is 3.66; in the test filed under Rattus norvegicus [2] it was below 3.52.

For the molecule `CCCCCCCCCCCCCCCP(=O)([O-])O[C@@H](CC(=O)O)C[N+](C)(C)C`, the pIC50 in the test filed under Rattus norvegicus [1] was below 3.52; in the test filed under Rattus norvegicus [2], below 4.00.

In the case of `CCCCCCCCCCCCCCOP(=O)([O-])O[C@H](CC(=O)O)C[N+](C)(C)C`, the Glucose level is 197 mg/dL with Rattus norvegicus [3]; 179 mg/dL and 93 mg/dL in the test on Rattus norvegicus [4]; 164 mg/dL in the test on Rattus norvegicus [6]; 164 mg/dL in the test on Rattus norvegicus [7]; 197 mg/dL in the test filed under Rattus norvegicus [8]. For the same molecule, the results for the negative logarithm of the IC50 (pIC50) in the test filed under Rattus norvegicus [1] and in the test listed under Rattus norvegicus [2] were 5.47 and 4.55, respectively. The pKi (commonly −log10 of the Ki, conventionally taken in molar units) in test [5] was 5.44.

Turning to `CCCCCCCCCCCCCCCC(=O)NC(CC(=O)[O-])C[N+](C)(C)C` (configuration not stated), the pIC50 in the test filed under Rattus norvegicus [1] was 5.92; in the test listed under Rattus norvegicus [2] it was 5.89.

On to `CCCCCCCCCCCCCCOP(=O)([O-])N[C@H](CC(=O)O)C[N+](C)(C)C`, for which the pIC50 in the test filed under Rattus norvegicus [1] is 4.34; in the test filed under Rattus norvegicus [2] it was 4.62.

`CCCCCCCCCCCCCCCP(=O)([O-])O[C@H](CC(=O)O)C[N+](C)(C)C`: the pIC50 in the test listed under Rattus norvegicus [1] is 5.52; in the test filed under Rattus norvegicus [2], 4.44.

As for `CCCCCCCCCCCCCCCP(=O)([O-])NC(CC(=O)O)C[N+](C)(C)C` (configuration not stated), the pIC50 in the test listed under Rattus norvegicus [1] is below 3.52; in the test filed under Rattus norvegicus [2] it was below 4.00.
